Data as given in ChEMBL document CHEMBL4017535 (J Med Chem, 2017).

Key:
[1] = Permeability in MDCK cells; format: ADME, cell-based, Canis lupus familiaris; conditions: dog, read-out: permeability
Liver [2] = test: Unbound intrinsic clearance in rat liver microsomes at 10 uM preincubated for 5 mins followed by NADPH addition measured after 60 mins by HPLC-UV-MS analysis; format: ADME, microsome; conditions: 1 h
Liver [3] = test: Unbound intrinsic clearance in mouse liver microsomes; format: ADME, microsome
Procedure, shortened: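 Liver microsome stability is expressed as unbound intrinsic clearance, Cl_int,u, in L/hr/kg. Dextromethorphan served as the in-house low-clearance reference control and verapamil as the high-clearance reference control.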

[4] = target: T1, Bromodomain-containing protein 4 (Homo sapiens, UniProt O60885); test: Inhibition of BRD4 in human H1299 cells assessed as decrease in HPV LCR-E2-EP400-mediated transcriptional repression after 24 hrs by Bright-Glo luciferase reporter gene assay; format: cell-based
[5] = Oral bioavailability in rat at 1 mg/kg; format: ADME, organism-based; conditions: in vivo
Procedure, shortened: (§1)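 In rats, 1 mg/kg was given by both IV and PO routes. IV clearance is unbound (Cl_p,u, L/hr/kg). FaFg is taken as F/(1-Clp/Qh), using rat Qh 3.8 L/hr/kg. Unbound plasma fraction was determined in rat plasma.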

Mus musculus [6] = test: Plasma unbound clearance in mouse at 3 mg/kg, iv; format: ADME, organism-based; conditions: in vivo
Procedure, shortened: (§2)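 Mouse PK: 3 mg/kg IV and 10 mg/kg PO. Clearance is expressed unbound, Cl_p,u in L/hr/kg. AUC is unbound, in µM*hr. FaFg is computed as F/(1-Clp/Qh), with mouse liver blood flow Qh 5.2 L/hr/kg. Unbound plasma fraction was measured separately.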

[7] = Fraction unbound in rat plasma at 1 uM after 4 hrs by LC-MS/MS method; format: ADME, cell-free
[8] = target: T1, Bromodomain-containing protein 4; test: Binding affinity to human N-terminal His6-tagged BRD4 BD1-BD2 (K57 to K550 residues) after 1 hr using alexa-647 conjugated probe by TR-FRET assay
Liver [9] = test: Unbound intrinsic clearance in human liver microsomes at 10 uM preincubated for 5 mins followed by NADPH addition measured after 60 mins by HPLC-UV-MS analysis; format: ADME, microsome; conditions: 1 h
Rattus norvegicus [10] = test: Oral absorption in rat at 1 mg/kg; format: ADME, organism-based; conditions: in vivo
Procedure, shortened: (§3)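 Oral absorption is expressed as FaFg, calculated as F/(1-Clp/Qh). Liver blood flow (Qh) was 5.2 L/hr/kg for mouse and 3.8 L/hr/kg for rat. Mouse dosing was 3 mg/kg IV and 10 mg/kg PO; rat dosing was 1 mg/kg IV and PO.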

Rattus norvegicus [11] = test: Unbound AUC in rat at 1 mg/kg, po; conditions: in vivo
Rattus norvegicus [12] = test: Plasma unbound clearance in rat at 1 mg/kg, iv; format: ADME, organism-based; conditions: in vivo; procedure, shortened: as §1
Mus musculus [13] = test: Unbound AUC in mouse at 10 mg/kg, po; format: ADME, organism-based; conditions: in vivo; procedure, shortened: as §2
MX1 = test: Antiproliferative activity against human MX1 cells after 72 hrs by Cell Titer Glo assay; format: functional, cell-based; conditions: MX1, 72 h
[14] = Oral bioavailability in mouse at 10 mg/kg; format: ADME, organism-based; conditions: in vivo; procedure, shortened: as §2
Mus musculus [15] = test: Oral absorption in mouse at 10 mg/kg; format: ADME, organism-based; conditions: in vivo; procedure, shortened: as §3
[16] = Fraction unbound in mouse plasma at 1 uM after 4 hrs by LC-MS/MS method; format: ADME, cell-free
Mus musculus [17] = test: Toxicity in NOD.SCID mouse assessed as maximum mean body weight loss at 8 mg/kg, iv qd for every 7 days (reference value: 9%); format: organism-based; conditions: in vivo, 168 h
[18] = Toxicity in iv dosed NOD.SCID mouse xenografted with gamma-irradiated human Kasumi-1 cells administered as […] for every 7 days; format: organism-based; conditions: in vivo
Procedure, shortened: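 Kasumi-1 AML xenograft in mice; dosing intravenous once every 7 days at 8 mg/kg.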

| Papp [1] [×10⁻⁶ cm/s] | CL free (Liver [2]) [mL/min/kg] | CL free (Liver [3]) [mL/min/kg] | EC50 [4] [nM] | bioavailability [5] [%] | clearance (Mus musculus [6]) [mL/min/kg] | fraction unbound at 4 h, 1 µM [7] | Ki [8] [nM] | CL free (Liver [9]) [mL/min/kg] | FaFg (Rattus norvegicus [10]) | fAUC (Rattus norvegicus [11]) [µM·h] | clearance (Rattus norvegicus [12]) [mL/min/kg] | fAUC (Mus musculus [13]) [µM·h] | bioavailability [14] [%] | FaFg (Mus musculus [15]) | fraction unbound at 4 h, 1 µM [16] | Compound | EC50 (MX1) [nM] | Activity (Mus musculus [17]) [%] | MTD at 168 h [18] [mg/kg] |
| --- | --- | --- | --- | --- | --- | --- | --- | --- | --- | --- | --- | --- | --- | --- | --- | --- | --- | --- | --- |
| 12 | 2000 | 300 | 11 | 10 | 650 | 0.034 | 2.4 | 83.3 | 0.32 | 0.016 | 1230 | 0.34 | 55 | 0.77 | 0.039 | Cn1cc(-c2cc(NS(C)(=O)=O)ccc2Oc2ccccc2)c2cc[nH]c2c1=O | 16 | – | – |
| 17 | < 65 | 283 | 21 | 40 | 167 | 0.036 | 4.5 | 155 | 0.52 | 0.19 | 417 | 1.3 | 65 | 0.7 | 0.033 | Cn1cc(-c2cc(NS(C)(=O)=O)ccc2Oc2ccc(F)cc2F)c2cc[nH]c2c1=O | 29 | – | – |
| – | – | – | – | – | – | – | – | – | – | – | – | – | – | – | – | Nc1ncn([C@@H]2O[C@H](CO)[C@@H](O)[C@H]2O)c(=O)n1 [AZACITIDINE] | – | 1 | 8 |
